Source: PMC3068229 (Biochemistry, 2011)

What was measured:
annexin A1 [1] = target: T1, annexin A1 (Mus musculus, UniProt P10107); experiment: SPR, carbohydrates flowed over annexin A1 immobilized on NTA chips; assay type: binding; details: annexin A1 1 µM immobilized
T1 sequence (P10107 1-346): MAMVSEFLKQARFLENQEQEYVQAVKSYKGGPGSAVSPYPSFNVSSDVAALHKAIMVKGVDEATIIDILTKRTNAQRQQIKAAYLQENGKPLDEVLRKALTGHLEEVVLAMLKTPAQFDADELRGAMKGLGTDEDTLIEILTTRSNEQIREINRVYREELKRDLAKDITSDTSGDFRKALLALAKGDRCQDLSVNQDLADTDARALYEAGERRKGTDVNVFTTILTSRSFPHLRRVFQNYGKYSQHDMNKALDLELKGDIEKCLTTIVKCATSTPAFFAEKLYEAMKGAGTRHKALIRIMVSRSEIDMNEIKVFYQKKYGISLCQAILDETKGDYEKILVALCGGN
How it was run: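 The NTA chip was primed with 500 μM NiCl2 in HBS-EP running buffer (10 mM HEPES pH 7.4, 150 mM NaCl, 50 μM EDTA, 0.05% Tween-20), then His-tagged mouse annexin A1 (1 μM) was captured. Test glycans, either free glycosaminoglycans or polyacrylamide-coupled glycans at 5 or 50 μg/mL, or buffer alone, were injected for 3 min in HBS-N with 1 mM CaCl2 and 1 mM MgCl2. After dissociation, the chip was regenerated with 35 mM EDTA.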

annexin A1 [2] = target: T1, annexin A1; experiment: Glycan array; assay type: binding; details: annexin A1-His 0.2 mg/ml, 2 mM CaCl2, 2 mM MgCl2, fluorescence (RFU)
How it was run: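 Recombinant full-length mouse annexin A1 with a C-terminal His6 tag was expressed in E. coli BL21(DE3) with 1 mM IPTG induction, purified on Ni-NTA and dialysed into 20 mM Tris pH 7.9 with 250 mM NaCl. The array was probed with 0.2 mg/mL protein in TBS-CM (pH 7.4) containing 1% BSA and 0.05% Tween-20, for 60 min at room temperature in a humid chamber. Read-out was mean RFU of 6 replicates after dropping the highest and lowest values.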

LacNAc
Binding to annexin A1 immobilized on NTA SPR chip (annexin A1 [1]; carbohydrate flowed over): did not interact

CO[C@H]1O[C@H](COS(=O)(=O)O)[C@@H](O[C@@H]2O[C@@H](C(=O)O)[C@@H](O[C@H]3O[C@H](COS(=O)(=O)O)[C@@H](O[C@@H]4O[C@H](C(=O)O)[C@@H](O[C@H]5O[C@H](COS(=O)(=O)O)[C@@H](O)[C@H](O)[C@H]5NS(=O)(=O)O)[C@H](O)[C@H]4O)[C@H](OS(=O)(=O)O)[C@H]3NS(=O)(=O)O)[C@H](O)[C@H]2OS(=O)(=O)O)[C@H](O)[C@H]1NS(=O)(=O)O [arixtra, fondaparinux sodium]
Glycosaminoglycan binding to annexin A1 immobilized on NTA SPR chip (annexin A1 [1]; glycosaminoglycans 5 or 50 µg/mL): bound less well

O=C[C@H](O)[C@@H](O)[C@H](O)[C@H](O)C(=O)O [glucuronic acid]
Annexin A1 binding on glycan array (annexin A1 [2]): among the best recognized glycans

[3OSO3^−][6OSO3^−]Galβ1-4[6OSO3^−]GlcNAcβ-Sp0 [compound 26]
Annexin A1 binding on glycan array (annexin A1 [2]): strongest binder | Annexin A1 binding on glycan array (annexin A1 [2]; listed as [3OSO3^− ][6OSO3^−]Galβ1-4[6OSO3^−]GlcNAcβ): best binder
